This is an account of results in ChEMBL document CHEMBL3098111, “Discovery of 2,5-diarylnicotinamides as selective orexin-2 receptor antagonists (2-SORAs)” (Bioorg Med Chem Lett, 2013).

Each structure is given as a SMILES string. Calls of active or inactive are those of the source. No cut-off for these calls is given here.

Test [1] deals with Androgen receptor (Rattus norvegicus) (UniProt P15207). Put plainly: Inhibition of rat androgen receptor at 10 uM relative to control.
The target of test [2] is Estrogen receptor beta (Homo sapiens) (UniProt Q92731). As to the kind of experiment: Inhibition of human ERbeta receptor at 10 uM relative to control.
Sequence of Estrogen receptor beta (Homo sapiens) (Q92731 whole entry): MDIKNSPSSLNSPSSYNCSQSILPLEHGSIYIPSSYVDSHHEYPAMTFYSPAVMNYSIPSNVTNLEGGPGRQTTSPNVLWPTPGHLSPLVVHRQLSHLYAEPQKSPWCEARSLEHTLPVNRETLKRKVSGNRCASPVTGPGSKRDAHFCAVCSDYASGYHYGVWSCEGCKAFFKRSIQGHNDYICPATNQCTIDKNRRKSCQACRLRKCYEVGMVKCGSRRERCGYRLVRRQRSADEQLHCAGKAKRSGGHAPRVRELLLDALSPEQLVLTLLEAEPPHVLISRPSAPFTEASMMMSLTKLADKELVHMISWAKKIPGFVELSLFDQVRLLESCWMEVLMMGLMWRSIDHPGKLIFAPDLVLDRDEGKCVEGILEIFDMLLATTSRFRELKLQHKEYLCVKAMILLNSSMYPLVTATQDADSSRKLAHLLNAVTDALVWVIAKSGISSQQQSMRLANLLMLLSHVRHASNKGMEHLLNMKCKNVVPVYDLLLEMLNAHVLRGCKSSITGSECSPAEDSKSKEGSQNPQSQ
The species entered for another test is Homo sapiens. Put plainly: Inhibition of human nicotinic acetylcholine receptor at 10 uM relative to control.
In test [3] the target is C-X-C chemokine receptor type 2 (Homo sapiens) (UniProt P25025). As to the kind of experiment: Inhibition of human CXCR2 at 10 uM relative to control.
Sequence of C-X-C chemokine receptor type 2 (Homo sapiens) (P25025 whole entry): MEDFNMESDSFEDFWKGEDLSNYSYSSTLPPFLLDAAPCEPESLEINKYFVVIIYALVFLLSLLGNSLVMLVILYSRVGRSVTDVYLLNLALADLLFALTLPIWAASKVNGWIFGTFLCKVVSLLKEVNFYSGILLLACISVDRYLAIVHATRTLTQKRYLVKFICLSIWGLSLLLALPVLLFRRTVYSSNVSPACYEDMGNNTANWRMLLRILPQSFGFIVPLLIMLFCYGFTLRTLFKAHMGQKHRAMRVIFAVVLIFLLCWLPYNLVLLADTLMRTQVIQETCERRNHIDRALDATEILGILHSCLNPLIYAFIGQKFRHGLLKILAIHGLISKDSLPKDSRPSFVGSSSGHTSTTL
Test [4] has as its target T1, 5-hydroxytryptamine receptor 1A (Homo sapiens) (UniProt P08908).
T1 sequence (whole entry): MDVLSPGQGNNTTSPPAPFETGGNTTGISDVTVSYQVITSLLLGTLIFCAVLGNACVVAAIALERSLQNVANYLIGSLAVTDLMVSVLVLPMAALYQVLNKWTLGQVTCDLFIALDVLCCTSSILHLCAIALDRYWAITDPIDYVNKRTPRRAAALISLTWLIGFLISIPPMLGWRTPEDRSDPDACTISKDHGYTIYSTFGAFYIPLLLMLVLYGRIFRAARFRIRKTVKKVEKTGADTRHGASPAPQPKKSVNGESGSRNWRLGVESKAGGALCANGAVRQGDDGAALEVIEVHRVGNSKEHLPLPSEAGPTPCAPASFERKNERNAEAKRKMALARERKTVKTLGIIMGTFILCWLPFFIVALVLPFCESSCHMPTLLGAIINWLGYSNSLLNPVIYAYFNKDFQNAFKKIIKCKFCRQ
Put plainly: Inhibition of human 5-HT1A receptor at 0.1 uM relative to control.

The species entered for a further test is Bos taurus. As to the kind of experiment: Inhibition of bovine PDE6 at 100 uM relative to control.
The subject of the next test is Rattus norvegicus. Put plainly: Antiinsomnic activity in rat EEG model assessed as decrease in active wake time at 15 mg/kg, po. Format: functional, organism-based. On the set-up: dose 15 mg/kg. An outline of the steps: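 Rats with EEG telemetry given 15 mg/kg orally during their active period, vehicle 20% Vitamin E TPGS in water. Sleep architecture (active wake, light sleep, delta and REM sleep) scored from EEG.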

For the next test, the species on record is Oryctolagus cuniculus. As to the kind of experiment: Inhibition of rabbit monoamine transporter at 10 nM relative to control.
Test [5] addresses B1 bradykinin receptor (Homo sapiens) (UniProt P46663). Put plainly: Inhibition of human bradykinin B1 receptor at 10 uM relative to control.

Sequence of B1 bradykinin receptor (Homo sapiens) (P46663 whole entry): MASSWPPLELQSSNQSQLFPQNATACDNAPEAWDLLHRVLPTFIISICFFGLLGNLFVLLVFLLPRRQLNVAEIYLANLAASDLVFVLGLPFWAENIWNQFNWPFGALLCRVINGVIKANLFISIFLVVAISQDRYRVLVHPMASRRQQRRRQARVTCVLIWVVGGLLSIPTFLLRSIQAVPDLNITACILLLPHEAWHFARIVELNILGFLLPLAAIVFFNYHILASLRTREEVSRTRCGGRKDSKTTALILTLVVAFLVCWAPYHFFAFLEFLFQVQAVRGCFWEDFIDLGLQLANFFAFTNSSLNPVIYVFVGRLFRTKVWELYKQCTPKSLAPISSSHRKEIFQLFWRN
Sequence of Androgen receptor (Rattus norvegicus) (P15207 whole entry S389L): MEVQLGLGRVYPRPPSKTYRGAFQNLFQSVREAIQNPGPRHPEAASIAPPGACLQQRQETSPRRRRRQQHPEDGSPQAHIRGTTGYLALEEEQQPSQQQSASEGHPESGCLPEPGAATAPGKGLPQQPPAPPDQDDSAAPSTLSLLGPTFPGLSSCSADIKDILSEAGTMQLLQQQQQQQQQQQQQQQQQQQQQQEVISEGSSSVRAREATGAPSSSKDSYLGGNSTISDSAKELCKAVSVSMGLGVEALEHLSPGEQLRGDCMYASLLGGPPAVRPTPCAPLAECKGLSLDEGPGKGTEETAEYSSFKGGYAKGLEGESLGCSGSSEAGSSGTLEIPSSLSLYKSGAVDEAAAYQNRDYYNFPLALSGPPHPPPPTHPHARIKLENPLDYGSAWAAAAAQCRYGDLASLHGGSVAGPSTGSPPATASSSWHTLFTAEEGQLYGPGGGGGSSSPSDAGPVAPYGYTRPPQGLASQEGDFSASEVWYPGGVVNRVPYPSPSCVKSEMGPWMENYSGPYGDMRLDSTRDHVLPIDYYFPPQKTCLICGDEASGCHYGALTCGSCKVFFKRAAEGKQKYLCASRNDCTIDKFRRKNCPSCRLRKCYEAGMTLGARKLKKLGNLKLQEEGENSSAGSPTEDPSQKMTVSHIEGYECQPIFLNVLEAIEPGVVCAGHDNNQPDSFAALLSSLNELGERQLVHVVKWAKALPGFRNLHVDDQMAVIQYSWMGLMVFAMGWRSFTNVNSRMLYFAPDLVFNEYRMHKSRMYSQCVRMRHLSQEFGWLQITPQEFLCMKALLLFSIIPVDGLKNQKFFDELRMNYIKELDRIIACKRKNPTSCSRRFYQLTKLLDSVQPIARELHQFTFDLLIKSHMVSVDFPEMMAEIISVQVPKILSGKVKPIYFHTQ

What is called inhibition is the relative decrease from the control value, in per cent. Take `COc1ccc(CNC(=O)c2cc(-c3cc(Cl)cc(Cl)c3)cnc2-c2cccnc2)cc1OC`: the inhibition is 7% in test [1]; -7% in test [2]; -1% in the test filed under Homo sapiens; 0% in test [3]; 10% in test [4]; 16% in the test filed under Bos taurus. The inhibition in the test listed under Oryctolagus cuniculus was 2%; in test [5] it was 3%. In addition, the outcome with Rattus norvegicus was Active.
